How the values were obtained:
[1] = molecular target: T1, Adenosine receptor A1 (Homo sapiens) (UniProt P30542); experiment: Displacement of [3H]CCPA from recombinant human A1 adenosine receptor expressed in CHO cell membranes at 1 uM measured after 90 mins in presence of adenosine deaminase by liquid scintillation counting method relative to control
T1 sequence (whole entry): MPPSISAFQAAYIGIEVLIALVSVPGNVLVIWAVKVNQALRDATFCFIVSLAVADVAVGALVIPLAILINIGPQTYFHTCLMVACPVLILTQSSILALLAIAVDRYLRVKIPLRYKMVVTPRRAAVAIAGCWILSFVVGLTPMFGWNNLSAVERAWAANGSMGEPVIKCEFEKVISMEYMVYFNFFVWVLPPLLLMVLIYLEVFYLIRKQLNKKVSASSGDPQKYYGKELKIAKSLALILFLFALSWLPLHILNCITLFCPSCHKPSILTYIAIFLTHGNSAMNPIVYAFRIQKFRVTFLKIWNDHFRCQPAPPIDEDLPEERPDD
In short: (§1)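 Single-point competition binding at human AR subtype membranes, each against its own tritiated radioligand. The test compound is given at 1 μM, and the result is reported as percent inhibition of radioligand binding. The radioligand-specific footnotes give n = 3.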

Adenosine receptor A3 [2] = molecular target: T2, Adenosine receptor A3 (Homo sapiens, UniProt P0DMS8); experiment: Displacement of [3H]PSB-11 from recombinant human A3 adenosine receptor expressed in CHO cell membranes measured after 45 mins in presence of adenosine deaminase by liquid scintillation counting method
T2 sequence (P0DMS8 whole entry): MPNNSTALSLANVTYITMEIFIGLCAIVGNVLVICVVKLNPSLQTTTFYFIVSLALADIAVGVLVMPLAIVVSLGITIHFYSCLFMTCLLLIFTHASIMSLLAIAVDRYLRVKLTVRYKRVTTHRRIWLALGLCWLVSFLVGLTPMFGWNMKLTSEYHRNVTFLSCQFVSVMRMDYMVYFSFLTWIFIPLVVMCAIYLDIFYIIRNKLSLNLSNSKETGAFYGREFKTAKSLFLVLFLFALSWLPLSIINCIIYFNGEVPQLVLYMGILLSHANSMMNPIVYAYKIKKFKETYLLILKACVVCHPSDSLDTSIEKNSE
In short: (§2)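 Competition binding on membranes of cells recombinantly expressing the human receptor (CHO or HEK cells), with tritiated radioligand per subtype: [3H]PSB-603 for A2B, [3H]MSX-2 for A2A, [3H]CCPA for A1, [3H]PSB-11 for A3. Ki ± SEM from n = 3, some from extrapolated curves. Weak binders are reported as % inhibition of radioligand binding at 1 μM.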

Homo sapiens [3] = species on record: Homo sapiens; experiment: Selectivity index, ratio of Ki for displacement of [3H]CCPA from recombinant human A1 adenosine receptor expressed in CHO cell membranes to Ki for displacement of [3H]PSB-603 from recombinant human A2B adenosine receptor expressed in CHO cell membranes
Adenosine receptor A2a [4] = molecular target: T3, Adenosine receptor A2a (Homo sapiens, UniProt P29274); experiment: Displacement of [3H]MSX-2 from recombinant human A2A adenosine receptor expressed in CHO cell membranes measured after 30 mins in presence of adenosine deaminase by liquid scintillation counting method; in short: as §2
T3 sequence (P29274 whole entry): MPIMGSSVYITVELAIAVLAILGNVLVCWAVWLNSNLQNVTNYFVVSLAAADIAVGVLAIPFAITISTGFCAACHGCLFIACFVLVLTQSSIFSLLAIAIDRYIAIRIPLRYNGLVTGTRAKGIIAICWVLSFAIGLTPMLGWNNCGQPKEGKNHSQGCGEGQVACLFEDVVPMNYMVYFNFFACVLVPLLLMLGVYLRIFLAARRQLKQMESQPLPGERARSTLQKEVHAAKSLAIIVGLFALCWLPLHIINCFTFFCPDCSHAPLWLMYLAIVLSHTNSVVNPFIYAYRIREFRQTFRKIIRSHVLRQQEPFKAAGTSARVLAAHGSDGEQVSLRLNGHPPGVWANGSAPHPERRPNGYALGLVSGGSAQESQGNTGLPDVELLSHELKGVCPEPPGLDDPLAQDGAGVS

Homo sapiens [5] = species on record: Homo sapiens; experiment: Selectivity index, ratio of Ki for displacement of [3H]PSB-11 from recombinant human A3 adenosine receptor expressed in CHO cell membranes to Ki for displacement of [3H]PSB-603 from recombinant human A2B adenosine receptor expressed in CHO cell membranes
Adenosine receptor A2a [6] = molecular target: T3, Adenosine receptor A2a; experiment: Displacement of [3H]MSX-2 from recombinant human A2A adenosine receptor expressed in CHO cell membranes at 1 uM measured after 30 mins in presence of adenosine deaminase by liquid scintillation counting method relative to control; in short: as §1
Adenosine receptor A2b [7] = molecular target: T4, Adenosine receptor A2b (Homo sapiens, UniProt P29275); experiment: Displacement of [3H]PSB-603 from recombinant human A2B adenosine receptor expressed in CHO cell membranes measured after 75 mins in presence of adenosine deaminase by liquid scintillation counting method; in short: as §2
T4 sequence (P29275 whole entry): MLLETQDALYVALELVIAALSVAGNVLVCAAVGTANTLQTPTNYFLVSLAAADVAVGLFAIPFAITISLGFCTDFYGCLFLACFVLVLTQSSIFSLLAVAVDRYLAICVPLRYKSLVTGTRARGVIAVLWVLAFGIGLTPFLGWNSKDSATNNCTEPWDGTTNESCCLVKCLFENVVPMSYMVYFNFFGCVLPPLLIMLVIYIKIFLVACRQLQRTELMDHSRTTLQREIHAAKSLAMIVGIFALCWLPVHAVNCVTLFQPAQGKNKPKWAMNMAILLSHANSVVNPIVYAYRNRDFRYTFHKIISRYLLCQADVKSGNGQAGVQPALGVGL

Adenosine receptor A1 [8] = molecular target: T5, Adenosine receptor A1 (Homo sapiens, UniProt P30542); experiment: Displacement of [3H]CCPA from recombinant human A1 adenosine receptor expressed in CHO cell membranes measured after 90 mins in presence of adenosine deaminase by liquid scintillation counting method; in short: as §2
T5 sequence (P30542 whole entry): T1 sequence (whole entry)

[9] = molecular target: T6, Adenosine receptor A3 (Homo sapiens) (UniProt P0DMS8); experiment: Displacement of [3H]PSB-11 from recombinant human A3 adenosine receptor expressed in CHO cell membranes at 1 uM measured after 45 mins in presence of adenosine deaminase by liquid scintillation counting method relative to control; in short: as §1
T6 sequence (whole entry): T2 sequence (P0DMS8 whole entry)

Homo sapiens [10] = species on record: Homo sapiens; experiment: Selectivity index, ratio of Ki for displacement of [3H]MSX-2 from recombinant human A2A adenosine receptor expressed in CHO cell membranes to Ki for displacement of [3H]PSB-603 from recombinant human A2B adenosine receptor expressed in CHO cell membranes
[11] = molecular target: T7, Adenosine receptor A2b (Homo sapiens) (UniProt P29275); experiment: Competitive antagonist activity at recombinant human A2B adenosine receptor expressed in CHO cells assessed as reduction in NECA-induced […] cAMP accumulation preincubated for 10 mins followed by NECA stimulation for 15 mins […] and measured after 15 mins; assay type: functional, cell-based
T7 sequence (whole entry): T4 sequence (P29275 whole entry)

[12] = molecular target: T8, Adenosine receptor A3 (Mus musculus) (UniProt Q61618); experiment: Displacement of [3H]NECA from recombinant mouse A3 adenosine receptor expressed in CHO cell membranes at 1 uM measured after 180 mins in presence of adenosine deaminase by liquid scintillation counting method relative to control
T8 sequence (whole entry): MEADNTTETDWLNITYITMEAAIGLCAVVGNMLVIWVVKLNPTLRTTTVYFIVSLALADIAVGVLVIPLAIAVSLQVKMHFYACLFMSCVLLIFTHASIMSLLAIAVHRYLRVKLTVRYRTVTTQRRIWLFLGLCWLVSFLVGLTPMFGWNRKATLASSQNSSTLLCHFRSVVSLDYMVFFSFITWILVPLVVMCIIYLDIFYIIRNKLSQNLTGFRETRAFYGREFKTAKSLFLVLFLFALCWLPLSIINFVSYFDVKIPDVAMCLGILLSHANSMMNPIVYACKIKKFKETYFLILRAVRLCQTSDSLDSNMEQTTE

[13] = Selectivity ratio of Ki for displacement of [3H]PSB-603 from recombinant mouse A2B adenosine receptor expressed in CHO cell membranes to Ki for displacement of [3H]PSB-603 from recombinant human A2B adenosine receptor expressed in CHO cell membranes
Adenosine receptor A3 [14] = molecular target: T9, Adenosine receptor A3 (Mus musculus, UniProt Q61618); experiment: Displacement of [3H]NECA from recombinant mouse A3 adenosine receptor expressed in CHO cell membranes measured after 180 mins in presence of adenosine deaminase by liquid scintillation counting method
T9 sequence (Q61618 whole entry): T8 sequence (whole entry)

Adenosine receptor A1 [15] = molecular target: T10, Adenosine receptor A1 (Mus musculus, UniProt Q60612); experiment: Displacement of [3H]CCPA from recombinant mouse A1 adenosine receptor expressed in CHO cell membranes measured after 90 mins in presence of adenosine deaminase by liquid scintillation counting method
T10 sequence (Q60612 whole entry): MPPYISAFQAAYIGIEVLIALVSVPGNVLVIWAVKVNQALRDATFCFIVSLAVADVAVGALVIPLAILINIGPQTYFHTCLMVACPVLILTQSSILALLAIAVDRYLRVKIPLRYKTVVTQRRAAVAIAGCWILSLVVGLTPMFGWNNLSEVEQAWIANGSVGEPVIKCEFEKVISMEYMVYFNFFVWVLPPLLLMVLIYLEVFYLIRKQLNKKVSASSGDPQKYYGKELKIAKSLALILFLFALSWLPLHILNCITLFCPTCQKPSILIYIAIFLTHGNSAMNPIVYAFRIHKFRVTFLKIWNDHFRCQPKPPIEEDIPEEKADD

Mus musculus = species on record: Mus musculus; experiment: Selectivity ratio of Ki for displacement of [3H]CCPA from recombinant mouse A1 adenosine receptor expressed in CHO cell membranes to Ki for displacement of [3H]PSB-603 from recombinant mouse A2B adenosine receptor expressed in CHO cell membranes
Adenosine receptor A2b [16] = molecular target: T11, Adenosine receptor A2b (Mus musculus, UniProt Q60614); experiment: Displacement of [3H]PSB-603 from recombinant mouse A2B adenosine receptor expressed in CHO cell membranes measured after 75 mins in presence of adenosine deaminase by liquid scintillation counting method
T11 sequence (Q60614 whole entry): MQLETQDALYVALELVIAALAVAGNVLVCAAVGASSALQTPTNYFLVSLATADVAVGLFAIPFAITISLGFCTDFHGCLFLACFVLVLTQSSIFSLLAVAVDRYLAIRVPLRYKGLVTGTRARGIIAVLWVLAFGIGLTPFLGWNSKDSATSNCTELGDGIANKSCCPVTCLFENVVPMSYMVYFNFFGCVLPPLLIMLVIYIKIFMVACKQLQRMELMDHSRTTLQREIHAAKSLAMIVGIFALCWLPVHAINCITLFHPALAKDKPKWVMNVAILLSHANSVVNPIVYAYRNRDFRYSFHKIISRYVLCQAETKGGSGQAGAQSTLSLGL

Structure (SMILES) | inhibition [1] [%] | Ki (Adenosine receptor A3 [2]) [nM] | Ratio Ki (Homo sapiens [3]) | Ki (Adenosine receptor A2a [4]) [nM] | Ratio Ki (Homo sapiens [5]) | inhibition (Adenosine receptor A2a [6]) [%] | Ki (Adenosine receptor A2b [7]) [nM] | Ki (Adenosine receptor A1 [8]) [nM] | inhibition [9] [%] | Ratio Ki (Homo sapiens [10]) | Kb [11] [nM] | inhibition [12] [%] | Ratio Ki [13] | Ki (Adenosine receptor A3 [14]) [nM] | Ki (Adenosine receptor A1 [15]) [nM] | Ratio Ki (Mus musculus) | Ki (Adenosine receptor A2b [16]) [nM]
CCCn1c(=O)[nH]c2nc(-c3ccc(S(=O)(=O)N4CCN(c5ccc(OC)c(F)c5)CC4)cc3)[nH]c2c1=O | 34 | > 1000 | > 800 | > 1000 | > 800 | 30 | 1.24 | > 1000 | 21 | > 800 | – | – | – | – | – | – | –
CCCn1c(=O)[nH]c2nc(-c3ccc(S(=O)(=O)N4CCN(Cc5ccc(C(=O)O)cc5)CC4)cc3)[nH]c2c1=O | 12 | > 1000 | 10 | 1160 | 10 | – | 96.7 | > 1000 | -7 | 10 | – | – | – | – | – | – | –
CCCn1c(=O)[nH]c2nc(-c3ccc(S(=O)(=O)N4CCN(Cc5ccc(Br)c(F)c5)CC4)cc3)[nH]c2c1=O | – | > 1000 | 690 | 403 | – | – | 0.473 | 326 | 27 | – | – | – | – | – | – | – | –
CCCn1c(=O)[nH]c2nc(-c3ccc(S(=O)(=O)N4CCN(c5cccc(Br)c5)CC4)cc3)[nH]c2c1=O | -1 | > 1000 | > 4270 | > 1000 | > 4270 | 24 | 0.234 | > 1000 | 27 | > 4270 | – | – | – | – | – | – | –
CCCn1c(=O)[nH]c2nc(-c3ccc(S(=O)(=O)N4CCN(Cc5cccc(Br)c5)CC4)cc3)[nH]c2c1=O | – | > 1000 | 620 | 92.4 | – | – | 0.148 | 928 | 23 | 620 | 0.201 | 5 | 1.5 to 6 | > 1000 | 107 | > 120 | 0.901
CCCn1c(=O)[nH]c2nc(-c3ccc(S(=O)(=O)N4CCN(C(C)c5ccccc5)CC4)cc3)[nH]c2c1=O (centres undefined) | 42 | > 1000 | > 120 | ≥ 1000 | > 120 | 42 | 8.34 | ≥ 1000 | 0 | > 120 | – | – | – | – | – | – | –
